Active and inactive are the calls of the source. The calls are words filed in the database; no cut-off is given here.
Legend:
Format in all cases: cell-based
[1] = biological target: Protein kinase C delta type (Homo sapiens) (UniProt Q05655); experiment: Binding affinity to recombinant human GFP-tagged PKC-delta expressed in human LNCAP cells assessed as induction of protein translocation from plasma membrane to internal membrane at 10000 nM after 2 to 10 mins by confocal microscopic analysis
In short: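 LNCaP cells were transiently transfected with human GFP-PKCδ or GFP-RasGRP3 and imaged 24 h later by live confocal microscopy (488 nm excitation) every 30 s for 30 min after 10 μM ligand. Distribution was assessed from representative images. n = 3–6.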

[2] = biological target: T1, Ras guanyl-releasing protein 3 (Homo sapiens) (UniProt Q8IV61); experiment: Activation of RasGRP3 (unknown origin) overexpressed in HEK293 cells assessed as ERK1/2 phosphorylation at 1 to 10 uM after 30 mins by Western blot analysis
T1 sequence (whole entry): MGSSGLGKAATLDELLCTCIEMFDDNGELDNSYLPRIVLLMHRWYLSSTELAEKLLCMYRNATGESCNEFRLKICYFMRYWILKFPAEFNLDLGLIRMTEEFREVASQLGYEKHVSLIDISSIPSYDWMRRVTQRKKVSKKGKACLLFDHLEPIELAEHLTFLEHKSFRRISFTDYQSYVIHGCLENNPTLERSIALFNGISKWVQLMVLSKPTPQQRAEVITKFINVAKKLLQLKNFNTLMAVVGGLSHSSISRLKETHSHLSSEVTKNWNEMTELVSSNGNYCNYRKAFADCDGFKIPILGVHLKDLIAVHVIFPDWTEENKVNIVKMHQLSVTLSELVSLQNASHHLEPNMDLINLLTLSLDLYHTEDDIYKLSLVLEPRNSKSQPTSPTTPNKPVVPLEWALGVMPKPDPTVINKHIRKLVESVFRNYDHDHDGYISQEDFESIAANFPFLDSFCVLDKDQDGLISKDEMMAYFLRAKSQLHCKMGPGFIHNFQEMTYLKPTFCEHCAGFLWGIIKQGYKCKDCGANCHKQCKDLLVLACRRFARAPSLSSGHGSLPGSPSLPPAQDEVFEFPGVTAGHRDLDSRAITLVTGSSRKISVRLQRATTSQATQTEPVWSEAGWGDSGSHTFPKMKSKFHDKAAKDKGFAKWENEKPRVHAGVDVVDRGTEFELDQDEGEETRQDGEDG

[3] = biological target: Protein kinase C alpha type (Homo sapiens, UniProt P17252); experiment: Binding affinity to recombinant human GFP-tagged PKC-alpha expressed in CHOK1 cells assessed as induction of protein translocation from plasma membrane to internal membrane at 10000 nM after 2 to 5 mins by confocal microscopic analysis; conditions: CHO-K1
In short: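 CHO-K1 cells were transiently transfected with human GFP-PKCα and imaged live by confocal microscopy 24 h later (488 nm excitation, 500–530 nm emission) every 30 s for 30 min after 10 μM ligand. Membrane/cytoplasm intensity ratio from 4 μm2 regions was normalized to time 0. n = 3–6.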

Protein kinase C delta type (Homo sapiens), sequence (Q05655 whole entry, looked up): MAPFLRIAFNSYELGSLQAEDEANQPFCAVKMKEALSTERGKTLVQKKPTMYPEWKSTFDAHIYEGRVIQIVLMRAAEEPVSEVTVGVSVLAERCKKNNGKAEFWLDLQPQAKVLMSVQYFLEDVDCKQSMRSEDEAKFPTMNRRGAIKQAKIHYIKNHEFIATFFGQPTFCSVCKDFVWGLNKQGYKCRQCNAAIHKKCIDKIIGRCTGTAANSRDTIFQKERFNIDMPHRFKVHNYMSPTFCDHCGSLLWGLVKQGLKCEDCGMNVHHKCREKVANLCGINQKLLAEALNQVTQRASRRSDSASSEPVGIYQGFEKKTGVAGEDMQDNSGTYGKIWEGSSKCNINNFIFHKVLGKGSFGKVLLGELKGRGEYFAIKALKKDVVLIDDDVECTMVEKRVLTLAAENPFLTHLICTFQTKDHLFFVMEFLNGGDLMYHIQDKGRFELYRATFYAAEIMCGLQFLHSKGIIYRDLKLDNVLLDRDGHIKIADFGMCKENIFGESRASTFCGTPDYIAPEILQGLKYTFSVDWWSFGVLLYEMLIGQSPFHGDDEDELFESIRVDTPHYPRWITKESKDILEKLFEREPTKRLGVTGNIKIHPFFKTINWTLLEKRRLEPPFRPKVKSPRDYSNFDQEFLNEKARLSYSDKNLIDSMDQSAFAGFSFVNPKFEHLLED

Compound	Activity [1]	Activity [2]	Activity [3]
CCCC(CCC)C(=O)OCC1(CO)C/C(=C\c2cccc3ccn(C)c23)C(=O)O1 (configuration not stated)	Active		
CCCC(CCC)C(=O)OCC1(CO)C/C(=C\c2cn(C)c3ccccc23)C(=O)O1 (configuration not stated)	Active	Active	
CCCC(CCC)C(=O)OCC1(CO)C/C(=C\c2cccc3c2ccn3C)C(=O)O1 (configuration not stated)	Active		
CCCC(CCC)C(=O)OCC1(CO)C/C(=C\c2ccc3ccn(C)c3c2)C(=O)O1 (configuration not stated)	Active		Active
CCCC(CCC)C(=O)OCC1(CO)C/C(=C\c2ccc3c(ccn3C)c2)C(=O)O1 (configuration not stated)	Active		

Source: ChEMBL document CHEMBL3286272, “Synthesis, biological, and biophysical studies of DAG-indololactones designed as selective activators of RasGRP” (Bioorg Med Chem, 2014)
